Laboratory results published in paper PMC11485011 (Chemical Science, 2024).
pEC50, pIC50, pKi: −log10 of the molar value. “Also recorded” adds a separate entry of the source. Read-outs that look alike come from different tables or passages of the source.

Assays:
hCB1R = hCB1R (Homo sapiens, UniProt P21554); assay: [3H]CP55940 displacement assay, hCB1R CHO membranes; assay type: binding
Outline: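 Competitive radioligand binding on membranes from CHO cells stably expressing hCB1R. Test compound displaces radioligand, and Ki is derived from that displacement. Selectivity calculated as Ki(CB1R)/Ki(CB2R). Means of at least three independent experiments, each in duplicate.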

hCB2R [1] = target: T1, hCB2R (Homo sapiens, UniProt P34972); assay: [3H]CP55940 displacement assay, hCB2R CHO membranes; assay type: binding; conditions: for pKi: Ki hCB2R, [3H]CP55940 displacement, CHO membranes stably expressing hCB2R; for Selectivity, ratio of Ki (CB1R)/Ki (CB2R): hCB2R over hCB1R
hCB2R [2] = target: T1, hCB2R; assay: HTRF cAMP assay in CHO cells stably expressing hCB2R; assay type: cell-based; conditions: for Function: hCB2R cAMP assay
Outline: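 Cells stably expressing hCB2R; inhibition of cAMP accumulation read by HTRF. […] Emax expressed as % of the reference full agonist APD371. Means of four or seven independent experiments run in technical replicates.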

[3] = target: hCB2R overexpressing CHO cells (Homo sapiens, UniProt P34972); assay: super-resolution confocal imaging, mean fluorescence intensity of labeled CB2R; assay type: cell-based; conditions: 0.8 μM probe, 15 min
Outline: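 Live hCB2R-overexpressing CHO cells stained with fluorescent probe plus Hoechst 33342 nuclear counterstain. Cells optically sectioned by confocal laser-scanning microscopy with an Airyscan detector (super-resolution).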

hCB2R-CHO cells [4] = assay: endocytosis blocking study; assay type: cell-based, human; conditions: pretreatment 30 min with 0.4 M sucrose and 5 μg mL−1 filipin, probe 10 min
hCB2R-CHO cells [5] = assay: co-staining with LysoTracker, super-resolution confocal microscopy; assay type: cell-based, human; conditions: 15 min
Outline: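 Live hCB2R-overexpressing CHO cells exposed for 15 min to the fluorescent probe together with LysoTracker as lysosome marker. Imaged by super-resolution confocal microscopy and channels merged to assess overlap. Three independent experiments, with five fields examined each.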

[6] = tested on: primary human macrophages; assay: confocal microscopy of primary human macrophages; assay type: cell-based; conditions: 0.8 μM, 15 min, endogenous CB2R
hCB2R [7] = target: T1, hCB2R; assay: TR-FRET kinetic binding characterization on HEK293-hCB2R cell membranes
hCB2R [8] = target: T1, hCB2R; assay type: cell-based; conditions: 0.014 to 10 μM, live CHO cells hCB2R vs hCB1R and wt
[9] = EC50 (column EC50 or IC50), agonists, HTRF cAMP assay, cells stably expressing hCB2R
[10] = normalized to reference full agonist APD371
[11] = read-out: IC50 (column EC50 or IC50), inverse agonists, HTRF cAMP assay, cells stably expressing hCB2R

T1 sequence (P34972 whole entry): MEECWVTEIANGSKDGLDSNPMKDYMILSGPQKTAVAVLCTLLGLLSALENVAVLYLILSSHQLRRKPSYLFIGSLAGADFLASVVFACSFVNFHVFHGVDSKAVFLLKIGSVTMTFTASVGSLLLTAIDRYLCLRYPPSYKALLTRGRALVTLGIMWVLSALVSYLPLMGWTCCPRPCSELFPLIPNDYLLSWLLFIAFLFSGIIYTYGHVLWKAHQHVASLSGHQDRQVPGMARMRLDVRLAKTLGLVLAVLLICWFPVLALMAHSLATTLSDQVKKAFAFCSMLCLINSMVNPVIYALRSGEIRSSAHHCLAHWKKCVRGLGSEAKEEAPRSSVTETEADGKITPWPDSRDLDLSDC
Chain of hCB2R overexpressing CHO cells (P34972 whole entry): as above
Chain of hCB1R (P21554 whole entry): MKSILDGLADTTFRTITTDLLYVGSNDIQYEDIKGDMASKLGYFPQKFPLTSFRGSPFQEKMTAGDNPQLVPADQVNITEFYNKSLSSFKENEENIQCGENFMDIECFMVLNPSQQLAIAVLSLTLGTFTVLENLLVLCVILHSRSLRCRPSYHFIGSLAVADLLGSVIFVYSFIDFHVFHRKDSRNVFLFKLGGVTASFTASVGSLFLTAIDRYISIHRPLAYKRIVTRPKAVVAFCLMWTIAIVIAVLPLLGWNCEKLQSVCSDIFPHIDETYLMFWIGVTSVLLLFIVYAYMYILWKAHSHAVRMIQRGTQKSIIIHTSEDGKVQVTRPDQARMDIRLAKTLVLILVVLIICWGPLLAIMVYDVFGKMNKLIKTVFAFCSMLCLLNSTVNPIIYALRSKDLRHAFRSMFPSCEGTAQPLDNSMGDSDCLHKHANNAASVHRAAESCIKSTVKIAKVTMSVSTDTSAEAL

Row | Molecule | pKi (hCB1R) | pKi (hCB2R [1]) | Selectivity, ratio of Ki (CB1R)/Ki (CB2R) (hCB2R [1]) | Emax (hCB2R [2]; CHO) [%] | Function (hCB2R [2]) | further results
1 | CCC(CC)(NC(=O)c1ccc(C2CC2)c(Cc2ccc(F)cc2)n1)C(=O)NCCOCCOCCNC(=O)OC(C)(C)C [Compound 10b, TERT-BUTYL (1-(5-CYCLOPROPYL-6-(4-FLUOROBENZYL)PYRIDIN-2-YL)-3,3-DIETHYL-1,4-DIOXO-8,11-DIOXA-2,5-DIAZATRIDECAN-13-YL)CARBAMATE] | 6.33 | 8.22 | 78 | 83 | partial agonist | pEC50 (hCB2R [2]; [9]): 7.31
2 | N-(1-(3',6'-BIS(DIMETHYLAMINO)-3-OXO-3H-SPIRO[ISOBENZOFURAN-1,9'-XANTHEN]-5/6-YL)-13-ETHYL-1,12-DIOXO-5,8-DIOXA-2,11-DIAZAPENTADECAN-13-YL)-6-(((1S,2S)-2-(HYDROXYMETHYL)CYCLOPROPYL)METHOXY)-5-(3-METHOXYAZETIDIN-1-YL)PICOLINAMIDE [Compound 16] | – | – | – | – | Inverse agonist | Emax (hCB2R [2]; [10]): −29%; pIC50 (hCB2R [2]; [11]): 6.94; MFI of labeled CB2R in intracellular compartments [3]: 340 ± 13 MFI; plasma membrane labelling intensity (MFI) of labeled CB2R [3]: 350 ± 4 MFI; reduction of intracellular staining by endocytosis blockers (hCB2R-CHO cells [4]): without affecting; co-localization with LysoTracker (hCB2R-CHO cells [5]): clear co-localization pattern; distribution pattern in human macrophages [6]: mainly localized on cellular membranes and partially in perinuclear dots; kinetic binding characterization (hCB2R [7]): fast association and appropriate residence time
3 | 3',6'-DIAMINO-5/6-((3,3-DIETHYL-1-(6-(((1S,2S)-2-(HYDROXYMETHYL)CYCLOPROPYL)METHOXY)-5-(3-METHOXYAZETIDIN-1-YL)PYRIDIN-2-YL)-1,4-DIOXO-8,11-DIOXA-2,5-DIAZATRIDECAN-13-YL)CARBAMOYL)-3-OXO-3H-SPIRO[ISOBENZOFURAN-1,9'-XANTHENE]-4',5'-DISULFONIC ACID [Compound 18] | – | – | – | – | Inverse agonist | Emax (hCB2R [2]; [10]): −26%; pIC50 (hCB2R [2]; [11]): 6.58; selectivity and specificity for hCB2R in flow cytometry (hCB2R [8]): high selectivity even at very high concentrations
4 | N-(1-(3',6'-BIS(DIMETHYLAMINO)-3-OXO-3H-SPIRO[ISOBENZOFURAN-1,9'-XANTHEN]-5/6-YL)-13-ETHYL-1,12-DIOXO-5,8-DIOXA-2,11-DIAZAPENTADECAN-13-YL)-5-CYCLOPROPYL-6-(4-FLUOROBENZYL)PICOLINAMIDE [Compound 12] | – | – | – | – | partial agonism; also recorded: Partial agonist | Emax (hCB2R [2]; [10]): 80%; pEC50 (hCB2R [2]; read-out: EC50 (column EC50 or IC50), agonists, HTRF cAMP assay, cells stably expressing hCB2R): 7.09; MFI of labeled CB2R in intracellular compartments [3]: 2575 ± 100 MFI; plasma membrane labelling intensity (MFI) of labeled CB2R [3]: 2090 ± 175 MFI; reduction of intracellular staining by endocytosis blockers (hCB2R-CHO cells [4]): 70%; co-localization with LysoTracker (hCB2R-CHO cells [5]): partial overlap but no clear co-localization; distribution pattern in human macrophages [6]: widely distributed within the cell; kinetic binding characterization (hCB2R [7]): fast association and appropriate residence time
5 | CCC(CC)(NC(=O)c1ccc(C2CC2)c(Cc2ccc(F)cc2)n1)C(=O)NCCOCCOCCOCCNC(=O)OC(C)(C)C [Compound 10c, TERT-BUTYL (1-(5-CYCLOPROPYL-6-(4-FLUOROBENZYL)PYRIDIN-2-YL)-3,3-DIETHYL-1,4-DIOXO-8,11,14-TRIOXA-2,5-DIAZAHEXADECAN-16-YL)CARBAMATE] | 6.13 | 7.20 | 12 | – | – | –
6 | CCC(CC)(NC(=O)c1ccc(C2CC2)c(Cc2ccc(F)cc2)n1)C(=O)NCCOCCNC(=O)OC(C)(C)C [Compound 10a, TERT-BUTYL (2-(2-(2-(5-CYCLOPROPYL-6-(4-FLUOROBENZYL)PICOLINAMIDO)-2-ETHYLBUTANAMIDO)ETHOXY)ETHYL)CARBAMATE] | 6.08 | 7.55 | 30 | – | – | –
7 | CCC(CC)(NC(=O)c1ccc(N2CC(OC)C2)c(OC[C@H]2C[C@@H]2CO)n1)C(=O)NCCOCCOCCNC(=O)OC(C)(C)C [Compound 11b, TERT-BUTYL (3,3-DIETHYL-1-(6-(((1S,2S)-2-(HYDROXYMETHYL)CYCLOPROPYL)METHOXY)-5-(3-METHOXYAZETIDIN-1-YL)PYRIDIN-2-YL)-1,4-DIOXO-8,11-DIOXA-2,5-DIAZATRIDECAN-13-YL)CARBAMATE] | < 5.00 | 6.97 | >94 | -63 | Inverse agonist | pIC50 (hCB2R [2]): 7.06
8 | CCC(CC)(NC(=O)c1ccc(C2CC2)c(Cc2ccc(F)cc2)n1)C(=O)NCCOCCOCCOCCOCCNC(=O)OC(C)(C)C [Compound 10d, TERT-BUTYL (1-(5-CYCLOPROPYL-6-(4-FLUOROBENZYL)PYRIDIN-2-YL)-3,3-DIETHYL-1,4-DIOXO-8,11,14,17-TETRAOXA-2,5-DIAZANONADECAN-19-YL)CARBAMATE] | 5.83 | 6.84 | 10 | – | – | –
9 | CCC(CC)(NC(=O)c1ccc(N2CC(OC)C2)c(OC[C@H]2C[C@@H]2CO)n1)C(=O)NCCOCCOCCOCCNC(=O)OC(C)(C)C [Compound 11c, TERT-BUTYL (3,3-DIETHYL-1-(6-(((1S,2S)-2-(HYDROXYMETHYL)CYCLOPROPYL)METHOXY)-5-(3-METHOXYAZETIDIN-1-YL)PYRIDIN-2-YL)-1,4-DIOXO-8,11,14-TRIOXA-2,5-DIAZAHEXADECAN-16-YL)CARBAMATE] | < 5.00 | < 5.00 | – | – | – | –
10 | CCC(CC)(NC(=O)c1ccc(C2CC2)c(Cc2ccc(F)cc2)n1)C(=O)NCCOCCOCCNC(=O)c1ccc2c(c1)C1(OC2=O)c2ccc(N(C)C)cc2[Si](C)(C)c2cc(N(C)C)ccc21 [Compound 13, N-(1-(3,7-BIS(DIMETHYLAMINO)-5,5-DIMETHYL-3'-OXO-3'H,5H-SPIRO[DIBENZO[B,E]SILINE-10,1'-ISOBENZOFURAN]-6'-YL)-13-ETHYL-1,12-DIOXO-5,8-DIOXA-2,11-DIAZAPENTADECAN-13-YL)-5-CYCLOPROPYL-6-(4-FLUOROBENZYL)PICOLINAMIDE] | – | – | – | 127 | full agonism; also recorded: Full agonist | pEC50 (hCB2R [2]; [9]): 6.28
11 | CCC(CC)(NC(=O)c1ccc(N2CC(OC)C2)c(OC[C@H]2C[C@@H]2CO)n1)C(=O)NCCOCCOCCNC(=O)c1ccc2c(c1)C1(OC2=O)c2ccc(N(C)C)cc2[Si](C)(C)c2cc(N(C)C)ccc21 [Compound 17, N-(1-(3,7-BIS(DIMETHYLAMINO)-5,5-DIMETHYL-3'-OXO-3'H,5H-SPIRO[DIBENZO[B,E]SILINE-10,1'-ISOBENZOFURAN]-6'-YL)-13-ETHYL-1,12-DIOXO-5,8-DIOXA-2,11-DIAZAPENTADECAN-13-YL)-6-(((1S,2S)-2-(HYDROXYMETHYL)CYCLOPROPYL)METHOXY)-5-(3-METHOXYAZETIDIN-1-YL)PICOLINAMIDE] | – | – | – | -29 | Inverse agonist | pIC50 (hCB2R [2]): 6.89
12 | CCC(CC)(NC(=O)c1ccc(C2CC2)c(Cc2ccc(F)cc2)n1)C(=O)NCCOCCOCCNC(=O)c1ccc2c(c1)C(=O)OC21c2ccc(N)c(S(=O)(=O)O)c2Oc2c1ccc(N)c2S(=O)(=O)O [Compound 14, 3',6'-DIAMINO-5-((1-(5-CYCLOPROPYL-6-(4-FLUOROBENZYL)PYRIDIN-2-YL)-3,3-DIETHYL-1,4-DIOXO-8,11-DIOXA-2,5-DIAZATRIDECAN-13-YL)CARBAMOYL)-3-OXO-3H-SPIRO[ISOBENZOFURAN-1,9'-XANTHENE]-4',5'-DISULFONIC ACID] | – | – | – | 79 | partial agonism; also recorded: Partial agonist | pEC50 (hCB2R [2]; [9]): 7.11; selectivity and specificity for hCB2R in flow cytometry (hCB2R [8]): high selectivity even at very high concentrations
13 | CCC(CC)(NC(=O)c1ccc(N2CC(OC)C2)c(OC[C@H]2C[C@@H]2CO)n1)C(=O)NCCOCCNC(=O)OC(C)(C)C [Compound 11a, TERT-BUTYL (2-(2-(2-ETHYL-2-(6-(((1S,2S)-2-(HYDROXYMETHYL)CYCLOPROPYL)METHOXY)-5-(3-METHOXYAZETIDIN-1-YL)PICOLINAMIDO)BUTANAMIDO)ETHOXY)ETHYL)CARBAMATE] | < 5.00 | 5.69 | >4 | – | – | –
